Measurements: ChEMBL document CHEMBL1130413, “Novel 3'-C/N-substituted 2',3'-beta-D-dideoxynucleosides as potential chemotherapeutic agents. 1. Thymidine derivatives: synthesis, structure, and broad spectrum antiviral properties” (J Med Chem, 1997)
≈ marks a conversion by molar mass, not a printed value.

Legend:
E6SM [1] = assay: 50% Minimum inhibitory concentration which is required to reduce cytopathogenicity induced by (G) strain of HSV-2 virus on human E6SM cells.; assay type: functional
How it was run: (§1)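 Confluent cell monolayers infected with 100 CCID50 virus and left 1 h for adsorption. Residual virus then removed and compound added at serial dilutions (400, 200, 100 ... µg/mL). Value is the concentration giving 50% reduction of CPE.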

HEL [2] = assay: 50% Minimum inhibitory concentration which is required to reduce cytopathogenicity induced by (G) strain of HSV-2 virus on human embryonic HEL cells.; assay type: functional; how it was run: as §1
MT4 [3] = assay: 50% effective concentration of compound which is required to protect human MT-4 cells against cytopathogenicity of HIV-2.; assay type: functional, cell-based
HEL [4] = assay: 50% Minimum inhibitory concentration which is required to reduce cytopathogenicity induced by TK-(B2006) strain of HSV-1 virus on human embryonic HEL cells.; assay type: functional; how it was run: as §1
MT4 [5] = assay: Cytotoxic concentration which is required to reduce human MT-4 cell viability by 50%.; assay type: functional
CEM-TK(-) [6] = assay: Cytotoxic concentration which is required to reduce CEM/TK- cell viability by 50%.; assay type: functional; details: Homo sapiens
HEL [7] = assay: 50% Minimum inhibitory concentration which is required to reduce cytopathogenicity induced by (KOS) strain of HSV-1 virus on human embryonic HEL cells.; assay type: functional; how it was run: as §1
[8] = Selectivity index of HIV-1 and HIV-2 with respect to CEM cells; assay type: functional, CCRF-CEM
How it was run: (§2)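 Selectivity index calculated as average CC50 divided by average EC50. Each average comes from two independent experiments, using HIV-1 (IIIB) and HIV-2 (ROD) in CEM or MT-4 cells.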

CCRF-CEM [9] = assay: 50% effective concentration of compound which is required to protect human CEM cells against HIV-2 induced giant cell formation.; assay type: functional, cell-based
How it was run: (§3)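 CEM cells at 250000–300000 cells/mL infected with HIV-1 (IIIB) or HIV-2 (ROD) at 100 CCID50/mL. Infected cells mixed with serial compound dilutions and incubated 4 days at 37 °C. Syncytium (giant cell) formation then scored. Values averaged over two independent experiments.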

E6SM [10] = assay: 50% Minimum inhibitory concentration which is required to reduce cytopathogenicity induced by (KOS) strain of HSV-1 virus on human E6SM cells.; assay type: functional; how it was run: as §1
FM3A [11] = assay: EC50 is the cytotoxic concentration of compound required to reduce FM3A/TK- (Thymidine kinase deficient murine mammary carcinoma cells) cell viability by 50%.; assay type: functional, cell-based; details: Mus musculus
How it was run: (§4)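 Murine L1210 or FM3A-derived cells seeded at 5 × 10^5 cells/mL with varying compound concentrations. Incubated 2 days at 37 °C in humidified CO2. Viable cells counted with a Coulter counter. Value is the concentration reducing viable cell number by 50%.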

HepG2 = assay: 50% Effective concentration of compound required for inhibiting intracellular viral replicative intermediate DNA in HBV-transfected 2.2.15 cell line.; assay type: functional, cell-based; details: Homo sapiens
How it was run: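 2.2.15 cells (HBV-transfected, Hep-G2-derived) in DMEM with 4% FBS and 0.5 mM glutamine; drug exposure 9 days, medium changed every 3 days. Total intracellular DNA extracted and Southern-blotted with a 32P-labelled full-length HBV probe. Replicative intermediate DNA in treated cells compared with untreated 2.2.15 cells; Hep-G2 as negative control.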

HEL [12] = assay: 50% Minimum inhibitory concentration which is required to reduce cytopathogenicity induced by (OKA) strain of Varicella Zoster virus on human embryonic HEL cells.; assay type: functional
E6SM [13] = assay: 50% Minimum inhibitory concentration which is required to reduce cytopathogenicity induced by (Lyons) strain of HSV-2 virus on human E6SM cells.; assay type: functional; how it was run: as §1
CEM-TK(-) [14] = assay: 50% effective concentration of compound which is required to protect Thymidine kinase deficient human CEM (CEM/TK-) cells against HIV-2.; assay type: functional, cell-based
E6SM [15] = assay: 50% Minimum inhibitory concentration which is required to reduce cytopathogenicity induced by (196) strain of HSV-2 virus on human E6SM cells.; assay type: functional; how it was run: as §1
[16] = Selectivity index of HIV-1 and HIV-2 with respect to MT-4 cells; assay type: functional, MT4; how it was run: as §2
FM3A [17] = assay: EC50 is the cytotoxic concentration of compound required to reduce FM3A/TK- HSV-1TK+ cell viability by 50%.; assay type: functional, cell-based; details: Mus musculus; how it was run: as §4
E6SM [18] = assay: 50% Minimum inhibitory concentration which is required to reduce cytopathogenicity induced by (F) strain of HSV-1 virus on human E6SM cells.; assay type: functional; how it was run: as §1
MOLT-4 = assay: EC50 is the cytotoxic concentration of compound required to reduce Molt4/C8 (human T-lymphocyte) cell viability by 50%.; assay type: functional, cell-based
How it was run: (§5)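 Human CEM or Molt-4 cells seeded at 7.5 × 10^5 cells/mL with varying compound concentrations. Incubated 3 days at 37 °C in humidified CO2. Viable cells counted with a Coulter counter. Value is the concentration reducing viable cell number by 50%.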

E6SM [19] = assay: 50% Minimum inhibitory concentration which is required to reduce cytopathogenicity induced by TK-(B2006) strain of HSV-1 virus on human E6SM cells.; assay type: functional; how it was run: as §1
FM3A [20] = assay: EC50 is the cytotoxic concentration of compound required to reduce FM3A (murine mammary carcinoma cells) cell viability by 50%.; assay type: functional, cell-based; details: Mus musculus; how it was run: as §4
E6SM [21] = assay: 50% Minimum inhibitory concentration which is required to reduce cytopathogenicity induced by (Mc Intyre) strain of HSV-1 virus on human E6SM cells.; assay type: functional; how it was run: as §1
MT4 [22] = assay: 50% effective concentration of compound which is required to protect human MT-4 cells against cytopathogenicity of HIV-1.; assay type: functional, cell-based
HEL [23] = assay: 50% Minimum inhibitory concentration which is required to reduce cytopathogenicity induced by (Mc Intyre) strain of HSV-1 virus on human embryonic HEL cells.; assay type: functional; how it was run: as §1
L1210 = assay: EC50 is the cytotoxic concentration of compound required to reduce L1210 (murine leukemia cells) cell viability by 50%.; assay type: functional, cell-based; details: Mus musculus; how it was run: as §4
HeLa = assay: 50% Minimum inhibitory concentration which is required to reduce cytopathogenicity induced by Vesicular Stomatitis virus (VSV) in Hela cells.; assay type: functional; details: Homo sapiens; how it was run: as §1
CCRF-CEM [24] = assay: Cytotoxic concentration which is required to reduce human CEM cell viability by 50%.; assay type: functional; how it was run: as §5
CCRF-CEM [25] = assay: 50% effective concentration of compound which is required to protect human CEM cells against HIV-1 induced giant cell formation.; assay type: functional, cell-based; how it was run: as §3
[26] = Minimum cytotoxic concentration which causes microscopically detectable alteration of normal cell morphology after 2 days of incubation.; assay type: functional; details: 48 h
How it was run: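 Uninfected E6SM cells exposed to compound for 2 days. Minimum concentration giving a microscopically detectable change in normal cell morphology recorded.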

HEL [27] = assay: 50% Minimum inhibitory concentration which is required to reduce cytopathogenicity induced by (Lyons) strain of HSV-2 virus on human embryonic HEL cells.; assay type: functional; how it was run: as §1

Row | Structure (SMILES) | MIC (E6SM [1]) [µg/mL] | EC50 (MT4 [3]) [µg/mL] | CC50 (MT4 [5]) [µg/mL] | CC50 (CEM-TK(-) [6]) [µg/mL] | Selectivity index [8] | EC50 (CCRF-CEM [9]) [µg/mL] | MIC (E6SM [10]) [µg/mL] | EC50 (FM3A [11]) [µg/mL] | MIC (E6SM [13]) [µg/mL] | EC50 (CEM-TK(-) [14]) [µg/mL] | MIC (E6SM [15]) [µg/mL] | Selectivity index [16] | EC50 (FM3A [17]) [µg/mL] | MIC (E6SM [18]) [µg/mL] | EC50 (MOLT-4) [µg/mL] | MIC (E6SM [19]) [µg/mL] | EC50 (FM3A [20]) [µg/mL] | MIC (E6SM [21]) [µg/mL] | EC50 (MT4 [22]) [µg/mL] | EC50 (L1210) [µg/mL] | other results
1 | Cc1cn(C2C/C(=N\O)C(CO)O2)c(=O)[nH]c1=O (centres undefined) | 0.7 (≈ 2.74 µM) | 0.03 (≈ 0.118 µM) | 1.6 (≈ 6.27 µM) | > 100 | 28 | 0.35 (≈ 1.37 µM) | 0.4 (≈ 1.57 µM) | > 200 | 1.4 (≈ 5.49 µM) | 20 (≈ 78.4 µM) | 11 (≈ 43.1 µM) | 88 | > 200 | 0.5 (≈ 1.96 µM) | 1.2 (≈ 4.7 µM) | > 200 | > 200 | 1.3 (≈ 5.09 µM) | 0.025 (≈ 0.098 µM) | 1.1 (≈ 4.31 µM) | MIC (HEL [2]): 0.5 µg/mL (≈ 1.96 µM); MIC (HEL [4]): > 50 µg/mL; MIC (HEL [7]): 1.4 µg/mL (≈ 5.49 µM); EC50 (HepG2): 0.25 µg/mL (≈ 0.98 µM); MIC (HEL [12]): 20 µg/mL (≈ 78.4 µM); MIC (HEL [23]): 0.85 µg/mL (≈ 3.33 µM); MIC (HeLa): 135 µg/mL (≈ 529 µM); CC50 (CCRF-CEM [24]): 9.9 µg/mL (≈ 38.8 µM); EC50 (CCRF-CEM [25]): 0.4 µg/mL (≈ 1.57 µM); MCC [26]: > 400 µg/mL; MIC (HEL [27]): 0.31 µg/mL (≈ 1.21 µM)
2 | Cc1cn(C2C/C(=[N+](/[O-])O)C(CO)O2)c(=O)[nH]c1=O (centres undefined) | > 200 | 1.2 (≈ 4.42 µM) | 91 (≈ 336 µM) | > 200 | 25 | 10 (≈ 36.9 µM) | 35 (≈ 129 µM) | > 200 | > 200 | > 100 | > 200 | 102 | > 200 | 9 (≈ 33.2 µM) | 17 (≈ 62.7 µM) | > 200 | > 200 | 35 (≈ 129 µM) | 0.86 (≈ 3.17 µM) | 25 (≈ 92.2 µM) | CC50 (CCRF-CEM [24]): 247 µg/mL (≈ 911 µM); EC50 (CCRF-CEM [25]): 13 µg/mL (≈ 47.9 µM); MCC [26]: > 200 µg/mL
